Holding throughout (details): stereoisomer not certain
One test deals with T1, UniProt E9PZ66.
T1 sequence (whole entry): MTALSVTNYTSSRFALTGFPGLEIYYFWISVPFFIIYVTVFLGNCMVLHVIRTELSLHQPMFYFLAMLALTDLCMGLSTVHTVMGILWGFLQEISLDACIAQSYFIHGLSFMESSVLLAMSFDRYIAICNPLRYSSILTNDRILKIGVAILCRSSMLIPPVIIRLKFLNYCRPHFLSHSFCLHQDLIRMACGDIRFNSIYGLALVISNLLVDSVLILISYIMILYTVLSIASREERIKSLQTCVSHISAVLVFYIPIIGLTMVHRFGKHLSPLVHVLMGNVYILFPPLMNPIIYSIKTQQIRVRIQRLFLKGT
A digest of the protocol: (§1)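 Values were gathered from published papers (main text and supplementary material), with extra details requested from the original authors when needed, and checked for typos and inconsistencies. Each receptor–molecule pair is called responsive (active) if the original authors judged the measured signal statistically different from baseline, and non-responsive (inactive) otherwise. Assay methods varied by source, often transient mammalian cell-line luciferase assays. Recorded details include cell line, G-protein, co-transfected protein and tags.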

The next test addresses T2, UniProt E9Q4X7.
T2 sequence (whole entry): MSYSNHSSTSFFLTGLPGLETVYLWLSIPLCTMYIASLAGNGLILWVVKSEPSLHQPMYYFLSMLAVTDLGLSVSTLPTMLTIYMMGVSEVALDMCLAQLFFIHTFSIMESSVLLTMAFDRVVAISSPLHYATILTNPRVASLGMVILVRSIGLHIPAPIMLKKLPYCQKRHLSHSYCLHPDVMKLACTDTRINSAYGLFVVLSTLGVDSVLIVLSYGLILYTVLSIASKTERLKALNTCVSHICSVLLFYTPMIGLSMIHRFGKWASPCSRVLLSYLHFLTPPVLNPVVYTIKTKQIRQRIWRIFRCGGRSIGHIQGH
A digest of the protocol:
as §1

In a further test the target is T3, UniProt E9Q546.
T3 sequence (whole entry): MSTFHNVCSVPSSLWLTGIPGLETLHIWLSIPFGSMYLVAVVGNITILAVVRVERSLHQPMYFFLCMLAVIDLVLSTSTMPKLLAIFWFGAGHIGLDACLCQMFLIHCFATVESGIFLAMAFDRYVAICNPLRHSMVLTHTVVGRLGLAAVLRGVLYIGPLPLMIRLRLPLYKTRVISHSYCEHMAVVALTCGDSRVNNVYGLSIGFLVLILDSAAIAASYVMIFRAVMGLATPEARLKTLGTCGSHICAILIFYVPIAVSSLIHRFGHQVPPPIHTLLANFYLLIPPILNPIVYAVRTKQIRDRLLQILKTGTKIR
The procedure, abridged:
as §1

A further test deals with T4, UniProt E9Q6Z7.
T4 sequence (whole entry): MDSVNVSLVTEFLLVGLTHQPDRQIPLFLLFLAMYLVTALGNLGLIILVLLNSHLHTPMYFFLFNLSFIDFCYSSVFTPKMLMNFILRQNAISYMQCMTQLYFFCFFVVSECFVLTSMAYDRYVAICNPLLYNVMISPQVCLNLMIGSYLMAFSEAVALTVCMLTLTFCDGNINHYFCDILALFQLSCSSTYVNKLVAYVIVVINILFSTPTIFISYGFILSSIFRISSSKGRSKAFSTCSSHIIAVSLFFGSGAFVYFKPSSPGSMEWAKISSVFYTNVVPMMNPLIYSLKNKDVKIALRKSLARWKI
A digest of the protocol: as §1

The target of a further test is T5, UniProt K7N609.
T5 sequence (whole entry): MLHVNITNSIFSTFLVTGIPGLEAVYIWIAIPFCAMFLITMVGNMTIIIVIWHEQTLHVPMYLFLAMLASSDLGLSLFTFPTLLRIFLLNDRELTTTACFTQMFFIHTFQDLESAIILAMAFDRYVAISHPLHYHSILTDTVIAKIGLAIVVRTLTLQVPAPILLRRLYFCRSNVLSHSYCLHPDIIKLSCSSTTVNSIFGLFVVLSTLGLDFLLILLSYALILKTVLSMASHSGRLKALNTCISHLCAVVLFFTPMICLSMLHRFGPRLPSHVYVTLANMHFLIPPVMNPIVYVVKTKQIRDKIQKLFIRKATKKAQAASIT
The procedure, abridged:
as §1

The record followed here is the M2OR odorant receptor database.

Consider `CCCCCCOC(C)=O`, for which the “odorant receptor agonist call” value with UniProt E9PZ66, with UniProt E9Q4X7, with UniProt E9Q546, with UniProt E9Q6Z7 and in the test with UniProt K7N609 was “inactive” each time.

Consider `CCCCCCCC(=O)[O-].[H+]`, for which the “odorant receptor agonist call” value in the test with UniProt E9Q546 is “active”. In the test with UniProt K7N609, the “odorant receptor agonist call” value is “inactive”.

As to `CCCCCC(=O)CC`, the “odorant receptor agonist call” value with UniProt E9PZ66, with UniProt E9Q4X7, in the test with UniProt E9Q546, with UniProt E9Q6Z7 and in the test with UniProt K7N609 was “inactive” in each case.

In the case of `CCCCCCCC(C)=O`, the “odorant receptor agonist call” value in the test with UniProt E9PZ66, with UniProt E9Q4X7, in the test with UniProt E9Q546, in the test with UniProt E9Q6Z7 and with UniProt K7N609 was “inactive” each time.

For `CCCCCCC(C)=O`, the “odorant receptor agonist call” value in the test with UniProt E9PZ66, in the test with UniProt E9Q4X7, with UniProt E9Q546, in the test with UniProt E9Q6Z7 and with UniProt K7N609 was “inactive” throughout.

`CCCCCO`: the “odorant receptor agonist call” value with UniProt E9Q546 and in the test with UniProt K7N609 was “inactive” throughout.

As to `CCCCC(=O)CC`, the “odorant receptor agonist call” value with UniProt E9PZ66, in the test with UniProt E9Q4X7, in the test with UniProt E9Q546, with UniProt E9Q6Z7 and with UniProt K7N609 was “inactive” in each case.

In the case of `CC(=O)OCc1ccccc1`, the “odorant receptor agonist call” value with UniProt E9PZ66, with UniProt E9Q4X7, with UniProt E9Q546, with UniProt E9Q6Z7 and in the test with UniProt K7N609 was “inactive” in each case.

As for `CCCCCCC(=O)[O-].[H+]`, the “odorant receptor agonist call” value in the test with UniProt E9Q546 and with UniProt K7N609 was “inactive” each time.

For the molecule `CC(=O)Oc1ccccc1`, the “odorant receptor agonist call” value in the test with UniProt E9PZ66, with UniProt E9Q4X7, with UniProt E9Q546, with UniProt E9Q6Z7 and with UniProt K7N609 was “inactive” each time.

For `C=CCOC(=O)CCCCCC`, the “odorant receptor agonist call” value with UniProt E9PZ66, in the test with UniProt E9Q4X7, with UniProt E9Q546, in the test with UniProt E9Q6Z7 and in the test with UniProt K7N609 was “inactive” throughout.

Turning to `CCCCC(C)=O`, the “odorant receptor agonist call” value in the test with UniProt E9PZ66, in the test with UniProt E9Q4X7, with UniProt E9Q546, with UniProt E9Q6Z7 and with UniProt K7N609 was “inactive” each time.
